{"data": "Assay results of several laboratories", "DNA dC->dU-editing enzyme APOBEC-3B": "DNA dC->dU-editing enzyme APOBEC-3B (Homo sapiens, UniProt Q9UH17)", "SLC6A2": "Sodium-dependent noradrenaline transporter (SLC6A2, Homo sapiens, UniProt P23975)", "FPR1": "fMet-Leu-Phe receptor (FPR1, Homo sapiens, UniProt P21462)", "CHEK2 R145W": "Serine/threonine-protein kinase Chk2 (CHEK2, Homo sapiens, UniProt O96017, R145W)", "note": "Lines come from different studies, so protocols differ."}
{"SMILES": "Nc1ncnc2c1ncn2C1OC(COP(=O)(O)OP(=O)(O)O)C(O)C1O (stereo not shown)", "target": "DNA dC->dU-editing enzyme APOBEC-3B", "assay": "enzyme activity, inhibitor, fluorescence", "conditions": "100 µM", "inhibition [%]": 41.8}
{"SMILES": "Fc1ccc(C(c2ccc(F)cc2)c2nnnn2CCCCN2CCC(Cc3ccccc3)CC2)cc1", "target": "SLC6A2", "assay": "transporter uptake, inhibitor", "test system": "HEK293", "conditions": "1 µM", "inhibition [%]": 81}
{"SMILES": "CC(=O)N[C@H]1CSSC[C@@H](C(=O)N[C@@H](Cc2c[nH]c3ccccc23)C(N)=O)NC(=O)[C@H](Cc2ccccc2)NC(=O)[C@H](CCCNC(=N)N)NC1=O", "target": "Melanocortin receptor 4 (MC4R, Homo sapiens, UniProt P32245)", "assay": "ligand displacement, radioligand", "conditions": "10 µM, 40 min", "inhibition [%]": 0}
{"SMILES": "Oc1cccc(Nc2nc(-c3ccc(F)cc3F)cs2)c1", "target": "Muscarinic acetylcholine receptor M5 (CHRM5, Homo sapiens, UniProt P08912)", "assay": "cell-free assay", "conditions": "10 µM", "inhibition [%]": -24.9}
{"SMILES": "COc1ccccc1-c1c(C(F)(F)F)oc2cc(OC(=O)C3CC3)ccc2c1=O", "target": "FPR1", "assay": "calcium signal, antagonist", "conditions": "50 µM", "inhibition [%]": 100}
{"SMILES": "Clc1ccc(C(c2ccccc2)c2nnnn2CCCN2CCC(CCCc3ccccc3)CC2)cc1 (stereo not shown)", "target": "SLC6A2", "assay": "transporter uptake, inhibitor", "test system": "HEK293", "conditions": "1 µM", "inhibition [%]": 72.8}
{"SMILES": "O=C(Oc1ccc2c(=O)c(-c3ccccc3)c(C(F)(F)F)oc2c1)c1cccs1", "target": "FPR1", "assay": "calcium signal, antagonist", "conditions": "50 µM", "inhibition [%]": 90}
{"SMILES": "Clc1ccc(C(c2ccc(Cl)cc2)c2nnnn2CCCCN2CCN(CCCc3ccccc3)CC2)cc1", "target": "SLC6A2", "assay": "transporter uptake, inhibitor", "test system": "HEK293", "conditions": "1 µM", "inhibition [%]": 21.3}
{"SMILES": "CCN(Cc1ccccc1C(F)(F)F)C(=O)C1CCN(S(=O)(=O)c2ccc3[nH]ncc3c2)CC1", "target": "Cysteinyl leukotriene receptor 1 (CYSLTR1, Homo sapiens, UniProt Q9Y271)", "assay": "ligand displacement, radioligand", "conditions": "10 µM", "inhibition [%]": 38}
{"SMILES": "OCC1OC(Oc2cc(O)cc(/C=C/c3ccc(O)cc3)c2)C(O)C(O)C1O (stereo not shown)", "target": "DNA dC->dU-editing enzyme APOBEC-3B", "assay": "enzyme activity, inhibitor, fluorescence", "conditions": "100 µM", "inhibition [%]": 31.5}
{"SMILES": "CCc1cc2c(=O)c(-c3nc4ccccc4n3C)c(C)oc2cc1OC(C)=O", "target": "FPR1", "assay": "calcium signal, antagonist", "conditions": "50 µM", "inhibition [%]": 100}
{"SMILES": "O=C(O)C1OC(Oc2cc(O)c3c(=O)cc(-c4ccc(O)cc4)oc3c2)C(O)C(O)C1O (stereo not shown)", "target": "DNA dC->dU-editing enzyme APOBEC-3B", "assay": "enzyme activity, inhibitor, fluorescence", "conditions": "100 µM", "inhibition [%]": 41.2}
{"SMILES": "CC/C(=N\\NC(=O)NCc1cccc(O)c1)c1ccc(O)c(C)c1O", "target": "Fibroblast growth factor receptor 4 (FGFR4, Homo sapiens, UniProt P22455, N535K)", "assay": "enzyme activity, inhibitor", "conditions": "0.1 µM", "inhibition [%]": 3.1}
{"SMILES": "Cc1ccc(Nc2nccc(N(C)c3ccc4c(C)n(C)nc4c3)n2)cc1S(N)(=O)=O", "target": "CHEK2 R145W", "assay": "enzyme activity, inhibitor", "conditions": "0.3 µM", "inhibition [%]": -4}
{"SMILES": "Cc1c(COc2c(F)cc(F)cc2F)c2c(n1C)C(=O)C=C(NCCCN)C2=O", "target": "Ribosyldihydronicotinamide dehydrogenase [quinone] (NQO2, Homo sapiens, UniProt P16083)", "assay": "cell-free assay, inhibitor", "conditions": "1 µM", "inhibition [%]": 97}
{"SMILES": "COc1ccccc1-c1c(C(F)(F)F)oc2cc(OC(=O)c3ccco3)ccc2c1=O", "target": "FPR1", "assay": "calcium signal, antagonist", "conditions": "50 µM", "inhibition [%]": 100}
{"SMILES": "CNC(=O)c1cc(Oc2ccc(NC(=O)Nc3ccc(Cl)c(C(F)(F)F)c3)cc2)ccn1", "target": "CHEK2 R145W", "assay": "enzyme activity, inhibitor", "conditions": "10 µM", "inhibition [%]": 0}
{"SMILES": "CCOC(=O)Oc1ccc2c(=O)c(-c3ccccc3OC)c(C(F)(F)F)oc2c1", "target": "FPR1", "assay": "calcium signal, antagonist", "conditions": "50 µM", "inhibition [%]": 80}
{"SMILES": "Clc1ccc(C(c2ccccc2)c2nnnn2CCCCN2CCN(CC=Cc3ccccc3)CC2)cc1 (stereo not shown)", "target": "SLC6A2", "assay": "transporter uptake, inhibitor", "test system": "HEK293", "conditions": "1 µM", "inhibition [%]": 50.4}
{"SMILES": "O=c1c(-c2ccc(O)cc2)coc2c(OC3OC(CO)C(O)C(O)C3O)c(O)ccc12 (stereo not shown)", "target": "DNA dC->dU-editing enzyme APOBEC-3B", "assay": "enzyme activity, inhibitor, fluorescence", "conditions": "100 µM", "inhibition [%]": 37.5}
{"SMILES": "Clc1ccc(C(c2ccccc2)c2nnnn2CCCCN2CCN(CCCc3ccccc3)CC2)cc1 (stereo not shown)", "target": "SLC6A2", "assay": "transporter uptake, inhibitor", "test system": "HEK293", "conditions": "1 µM", "inhibition [%]": 63.6}
{"SMILES": "Nc1c(Cl)cccc1C(=O)Nc1ccccc1C(=O)O", "target": "srtA (Staphylococcus aureus, UniProt Q2FV99)", "assay": "enzyme activity, inhibitor", "conditions": "200 µM", "inhibition [%]": 100}
{"SMILES": "Fc1ccc(C(c2ccc(F)cc2)c2nnnn2CCCCN2CCC(Cc3ccc(Cl)c(Cl)c3)CC2)cc1", "target": "SLC6A2", "assay": "transporter uptake, inhibitor", "test system": "HEK293", "conditions": "1 µM", "inhibition [%]": 75.9}
{"SMILES": "COc1ccccc1-c1c(C)oc2cc(OC(=O)c3cccs3)ccc2c1=O", "target": "FPR1", "assay": "calcium signal, antagonist", "conditions": "50 µM", "inhibition [%]": 100}
{"SMILES": "c1ccc(CCC2CCN(CCCn3nnnc3C(c3ccccc3)c3ccccc3)CC2)cc1", "target": "SLC6A2", "assay": "transporter uptake, inhibitor", "test system": "HEK293", "conditions": "1 µM", "inhibition [%]": 74.4}
{"SMILES": "CCN1CCN(Cc2ccc(NC(=O)c3ccc(C)c(Oc4ccnc5[nH]ccc45)c3)cc2C(F)(F)F)CC1", "target": "Serine/threonine-protein kinase WNK4 (WNK4, Homo sapiens, UniProt Q96J92)", "assay": "target engagement in cells, inhibitor, chemoproteomics", "test system": "Huh-7", "conditions": "1 µM", "inhibition [%]": -11.5}
{"SMILES": "Clc1ccc(C(c2ccccc2)c2nnnn2CCCCN2CCN(CCc3ccccc3)CC2)cc1 (stereo not shown)", "target": "SLC6A2", "assay": "transporter uptake, inhibitor", "test system": "HEK293", "conditions": "1 µM", "inhibition [%]": 47.6}
{"SMILES": "Cc1oc2cc(OC(=O)c3ccco3)ccc2c(=O)c1-c1ccccc1", "target": "FPR1", "assay": "calcium signal, antagonist", "conditions": "50 µM", "inhibition [%]": 100}
